Assay [1] deals with T1, Adenosine receptor A3 (Homo sapiens) (UniProt P0DMS8).
T1 sequence (whole entry): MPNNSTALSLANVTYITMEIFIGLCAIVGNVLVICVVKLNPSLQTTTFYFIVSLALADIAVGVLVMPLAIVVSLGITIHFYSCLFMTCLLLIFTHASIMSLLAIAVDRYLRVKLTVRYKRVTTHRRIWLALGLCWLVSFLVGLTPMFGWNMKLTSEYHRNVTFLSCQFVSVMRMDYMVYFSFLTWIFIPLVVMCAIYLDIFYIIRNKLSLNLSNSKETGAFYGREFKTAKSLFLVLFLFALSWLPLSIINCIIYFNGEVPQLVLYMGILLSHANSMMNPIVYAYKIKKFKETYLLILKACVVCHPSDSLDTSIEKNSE
In words: Increase of efficacy at human adenosine A3 receptor in CHO cells at 10 uM relative to 2-Cl-IB-MECA.

Assay [2] deals with T1, Adenosine receptor A3 (Homo sapiens). In words: Displacement of [125I]I-AB-MECA from human adenosine A3 receptor in CHO membrane at 10 uM. The class given is cell membranes. In a few lines: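 Membranes from CHO cells stably expressing human A3AR (20 μg protein) incubated with 0.5 nM [125I]I-AB-MECA and 10 μM test ligand, 60 min at 25°C, in 50 mM Tris·HCl pH 8.0, 10 mM MgCl2, 1 mM EDTA. Nonspecific binding defined with 10 μM NECA; filtration, gamma counting. Mean of 2-4 experiments in duplicate.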
On the technique in general: In a radioligand displacement assay an active substance lowers the binding of a labelled ligand.

Assay [3] addresses T2, Adenosine receptor A2b (Homo sapiens) (UniProt P29275).
T2 sequence (whole entry): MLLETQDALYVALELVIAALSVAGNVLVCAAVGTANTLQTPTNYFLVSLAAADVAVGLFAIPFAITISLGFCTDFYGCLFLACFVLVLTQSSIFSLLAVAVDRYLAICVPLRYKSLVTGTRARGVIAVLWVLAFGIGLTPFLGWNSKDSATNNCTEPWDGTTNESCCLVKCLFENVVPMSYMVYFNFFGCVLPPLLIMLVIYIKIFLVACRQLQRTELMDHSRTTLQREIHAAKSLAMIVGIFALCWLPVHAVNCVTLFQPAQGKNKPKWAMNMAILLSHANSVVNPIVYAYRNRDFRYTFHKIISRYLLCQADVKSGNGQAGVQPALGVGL
In words: Antagonist activity at human adenosine A2B receptor assessed as inhibition of NECA-induced cAMP accumulation in CHO membrane at 10 uM. Set-up: scale not given: the % may be the effect or the level left. A general note: Changes in cAMP serve as a functional read-out for many G protein-coupled receptors.

Assay [4] deals with T3, Adenosine receptor A1 (Homo sapiens) (UniProt P30542).
T3 sequence (whole entry): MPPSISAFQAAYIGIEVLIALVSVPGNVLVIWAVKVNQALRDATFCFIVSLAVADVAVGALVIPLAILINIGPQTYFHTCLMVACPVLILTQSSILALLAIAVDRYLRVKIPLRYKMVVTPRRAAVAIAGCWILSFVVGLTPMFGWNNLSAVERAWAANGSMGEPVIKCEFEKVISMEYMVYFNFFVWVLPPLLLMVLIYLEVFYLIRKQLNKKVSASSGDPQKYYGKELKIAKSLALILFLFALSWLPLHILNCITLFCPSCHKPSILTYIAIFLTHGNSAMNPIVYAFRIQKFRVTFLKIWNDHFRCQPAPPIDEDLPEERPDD
In words: Displacement of [3H]R-PIA from human adenosine A1 receptor in CHO membrane at 10 uM. The class given is cell membranes.

Assay [5] deals with T4, Adenosine receptor A2a (Homo sapiens, UniProt P29274). In words: Displacement of [3H]CGS21680 from human adenosine A2A receptor in HEK293 cells at 10 uM.
T4 sequence (P29274 whole entry): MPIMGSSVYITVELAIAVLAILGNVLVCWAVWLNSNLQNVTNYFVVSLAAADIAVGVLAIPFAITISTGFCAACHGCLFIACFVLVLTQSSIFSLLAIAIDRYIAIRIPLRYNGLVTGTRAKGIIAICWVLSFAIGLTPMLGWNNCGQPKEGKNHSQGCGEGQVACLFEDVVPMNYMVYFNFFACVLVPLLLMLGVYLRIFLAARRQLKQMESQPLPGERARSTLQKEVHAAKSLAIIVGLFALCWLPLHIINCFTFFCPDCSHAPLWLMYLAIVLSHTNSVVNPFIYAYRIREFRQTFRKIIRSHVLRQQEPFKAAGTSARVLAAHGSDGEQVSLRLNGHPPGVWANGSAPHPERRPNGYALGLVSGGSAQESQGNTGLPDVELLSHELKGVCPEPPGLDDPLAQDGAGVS
The target in assay [6] is T1, Adenosine receptor A3 (Homo sapiens). In words: Decrease in dissociation of [125I]I-AB-MECA from human adenosine A3 receptor in CHO membrane at 10 uM relative to control after 30 min. Set-up: scale not given: the % may be the effect or the level left. The class given is cell membranes. The essentials: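 Membranes (20 μg) preloaded with 0.5 nM [125I]I-AB-MECA, 60 min at 25°C, in 50 mM Tris-HCl pH 8.0 with 10 mM MgCl2 and 1 mM EDTA. Dissociation started with 3 μM Cl-IB-MECA, with or without 10 μM modulator. Binding read by rapid filtration at 30 min; reported as % decrease in dissociation versus control (100%).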

The target of another assay is T5, Adenosine receptor A1 (Homo sapiens, UniProt P30542).
T5 sequence (P30542 whole entry): T3 sequence (whole entry)
In words: Displacement of [3H]R-PIA from human adenosine A1 receptor in CHO membrane. The class given is cell membranes. In a few lines:
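Membranes (40 μg/tube) from CHO cells stably expressing human A1AR, incubated with 2 nM [3H]R-PIA at 25 °C for 60 min in 50 mM Tris·HCl pH 7.4, 10 mM MgCl2. Membranes stored with 3 U/mL adenosine deaminase. Nonspecific binding defined with 10 μM N6-cyclopentyladenosine. Reaction ended by GF/B filtration.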

For assay [7], the target named is T4, Adenosine receptor A2a. Briefly: Displacement of [3H]CGS21680 from human adenosine A2A receptor in HEK293 cells.

The results in this text go back to ChEMBL document CHEMBL1148506, “Structure-activity relationships of new 1H-imidazo[4,5-c]quinolin-4-amine derivatives as allosteric enhancers of the A3 adenosine receptor” (J Med Chem, 2006).

A value given as a limit tells only on which side of the number the result lay.

Regarding `COc1ccc(CNc2[nH]c3ccccc3c3nc(C4CCCC4)nc2-3)cc1`, the Activity in assay [1] was 109%; in assay [2] it was 80%; in assay [3], 0.3%; in assay [4], 59%; on Adenosine receptor A2a [5] it was 60%; in assay [6] it was 101%.
As to `Clc1ccc(Nc2nc3ccccc3c3[nH]c(C4CCCCCC4)nc23)cc1Cl`, the Activity is 115% in assay [1]; 68% in assay [2]; -7.3% in assay [3]; -4% in assay [4]; -2% on Adenosine receptor A2a [5]; 130% in assay [6].
Take `Cc1ccc(Nc2nc3ccccc3c3[nH]c(C4CCCC4)nc23)cc1`: the Activity in assay [1] is 128%; in assay [2] it was 87%; in assay [3], -4.1%; in assay [6], 153%.
In general, Ki refers to the dissociation constant of the complex between target and ligand, obtained from inhibition or displacement. `Clc1ccc(Nc2nc3ccccc3c3[nH]c(C4CCCC4)nc23)cc1`: the Ki on Adenosine receptor A1 and at Adenosine receptor A2a [7] was greater than 10 µM each time. The Activity in assay [1] is 136%; in assay [2], 82%; in assay [3], -10.2%; in assay [4], 22%; at Adenosine receptor A2a [5] it was 17%; in assay [6], 159%.
On to `COc1ccc(Nc2nc3ccccc3c3nc(C4CCCC4)[nH]c23)cc1`, for which the Activity in assay [1] was found to be 132%; in assay [2], 92%; in assay [3], 7.3%; at Adenosine receptor A2a [5] it was 16%; in assay [6], 166%. This molecule also registered an inhibition constant (Ki) at Adenosine receptor A2a [7] greater than 10 µM.
For `c1ccc(CCNc2[nH]c3ccccc3c3nc(C4CCCC4)nc2-3)cc1`, the Activity is 137% in assay [1]; 84% in assay [2]; -11.6% in assay [3]; 52% in assay [4]; 91% at Adenosine receptor A2a [5]; 154% in assay [6].
`c1ccc(Nc2nc3ccccc3c3[nH]c(C4CCCC4)nc23)cc1`: the Activity in assay [1] is 138%; in assay [2], 90%; in assay [3], -6.8%; in assay [6] it was 174%.
For `Clc1ccc(Nc2nc3ccccc3c3[nH]c(C4CCC4)nc23)cc1Cl`, the Activity in assay [1] is 126%; in assay [2], 52%; in assay [3] it was -5.5%; in assay [4] it was -5%; at Adenosine receptor A2a [5] it was 0.4%.
Take `c1ccc(CNc2[nH]c3ccccc3c3nc(C4CCCC4)nc2-3)cc1`: the Activity was 147% in assay [1]; 86% in assay [2]; -3.4% in assay [3]; 28% in assay [4]; 77% at Adenosine receptor A2a [5]; 145% in assay [6].
`c1ccc2c3nc(C4CCCC4)nc-3c(Nc3ccc4c[nH]nc4c3)[nH]c2c1`: the Activity in assay [1] worked out at 96%; in assay [2] it was 67%; in assay [3], 5%; in assay [4] it was 56%; at Adenosine receptor A2a [5], 68%; in assay [6] it was 109%.
Consider `Clc1ccc(Nc2nc3ccccc3c3[nH]c(C4CCCC4)nc23)cc1Cl`, for which the Ki on Adenosine receptor A1 and on Adenosine receptor A2a [7] was greater than 10 µM in each case. Further, the Activity in assay [1] is 141%; in assay [2], 67%; in assay [3] it was -6.7%; in assay [4], 15%; on Adenosine receptor A2a [5] it was 0%; in assay [6], 144%.
Turning to `Clc1ccc(Nc2[nH]c3ccccc3c3nc(-c4ccco4)nc2-3)cc1Cl`, the Activity is 95% in assay [1]; 78% in assay [2]; 9% in assay [3]; -4% in assay [4]; 70% on Adenosine receptor A2a [5]; 98% in assay [6].
As for `Clc1ccc(Nc2[nH]c3ccccc3c3ncnc2-3)cc1Cl`, the Activity was 92% in assay [1]; 39% in assay [2]; 10.2% in assay [3]; 1.8% in assay [4]; -0.8% on Adenosine receptor A2a [5]; 91% in assay [6].
As for `c1ccc2c3nc(C4CCCC4)nc-3c(Nc3ccc4cc[nH]c4c3)[nH]c2c1`, the Activity in assay [1] is 125%; in assay [2], 89%; in assay [3] it was 10.1%; in assay [4], 70%; on Adenosine receptor A2a [5] it was 74%; in assay [6] it was 126%.
As for `CCCCCc1nc2c(Nc3ccc(Cl)c(Cl)c3)[nH]c3ccccc3c-2n1`, the Activity was 102% in assay [1]; 84% in assay [2]; -9.3% in assay [3]; 43.9% in assay [4]; -1% on Adenosine receptor A2a [5]; 116% in assay [6].
`OCc1cccc(Nc2[nH]c3ccccc3c3nc(C4CCCC4)nc2-3)c1`: the Activity in assay [1] was 118%; in assay [2], 56%; in assay [3] it was -4.1%; in assay [4], 51%; at Adenosine receptor A2a [5], 49%; in assay [6], 129%.
As to `Clc1ccc(Nc2nc3ccccc3c3nc(C4CCCCC4)[nH]c23)cc1Cl`, the Activity in assay [1] is 145%; in assay [2] it was 45%; in assay [3], -5.6%; in assay [4], -2%; on Adenosine receptor A2a [5] it was -1%; in assay [6] it was 173%.
On to `c1ccc2c3nc(C4CCCC4)nc-3c(Nc3ccc4c(c3)CCC4)[nH]c2c1`, for which the Activity in assay [1] is 111%; in assay [2], 69%; in assay [3] it was -10.7%; in assay [4] it was 21%; on Adenosine receptor A2a [5], 8%; in assay [6] it was 108%.
